Data reported in ChEMBL document CHEMBL1154610, “Discovery and preclinical evaluation of [4-[[1-(3-fluorophenyl)methyl]-1H-indazol-5-ylamino]-5-methylpyrrolo[2,1-f][1,2,4]triazin-6-yl]carbamic acid, (3S)-3-morpholinylmethyl ester (BMS-599626), a selective and orally efficacious inhibitor of human epidermal growth factor receptor 1 and 2 kinases” (J Med Chem, 2009).
The source made the active and inactive calls. No cut-off for these calls is given here.

Assays:
NCI-N87 [1] = experiment: Antiproliferative activity against human NCI-N87 cells after 72 hrs by MTT assay; type: functional, cell-based; settings: NCI-N87, 72 h
[2] = AUC (0 to 4 hrs) in BALB/c mouse at 50 mg/kg, po; type: ADME, organism-based; set-up: time < 4 hr, dose 50 mg/kg, route oral; settings: plasma
[3] = Cmax in BALB/c mouse at 50 mg/kg, po; type: ADME, organism-based; set-up: dose 50 mg/kg, route oral; settings: in vivo
Mus musculus [4] = experiment: Plasma concentration in BALB/c mouse at 50 mg/kg, po; type: ADME, organism-based; set-up: dose 50 mg/kg, route oral; settings: in vivo
Method in brief: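 Compound given orally at 50 mg/kg as a solution in PEG400/Tween80/water (40:10:50) to three Balb/C mice. Plasma sampled over 4 h after dosing; AUC(0-4h), Cmax and 4 h concentration reported.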

[5] = Metabolic stability in mouse liver microsomes assessed per mg of protein at 10 uM after 10 mins; type: ADME, Microsome
Method in brief: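 Mouse liver microsomes incubated with compound at 10 µM for 10 min; metabolic rate expressed as nmol/min/mg protein.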

[6] = Volume of distribution at steady state in mouse at 25 mg/kg, iv; type: ADME, organism-based; set-up: dose 25 mg/kg, route intravenous; settings: in vivo, read-out: Vdss
Method in brief: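 Mouse PK, average of three animals. Solution formulation in PG/Tween80/water (40:10:50), given orally at 120 mg/kg or iv at 25 mg/kg. Tmax taken from the oral arm; Vss taken from the iv arm.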

[7] = Oral bioavailability in mouse at 120 mg/kg; type: ADME, organism-based; settings: in vivo
[8] = Cmax in rat at 10 mg/kg, po; type: ADME, organism-based; set-up: dose 10 mg/kg, route oral; settings: in vivo
[9] = Tmax in rat at 10 mg/kg, po; type: ADME, organism-based; set-up: dose 10 mg/kg, route oral; settings: in vivo
Method in brief: (§1)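 Rat PK, average of three animals. Solution formulation in PEG400/Tween80/water (50:0.1:50), given orally at 10 mg/kg or iv at 2.5 mg/kg. Tmax comes from oral dosing; Vss comes from iv dosing.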

[10] = AUC (0 to 24 hrs) in rat at 10 mg/kg, po; type: ADME, organism-based; set-up: time < 24 hr, dose 10 mg/kg, route oral; settings: plasma
[11] = Volume of distribution at steady state in rat at 2.5 mg/kg, iv; type: ADME, organism-based; set-up: dose 2.5 mg/kg, route intravenous; settings: in vivo, read-out: Vdss; method in brief: as §1
[12] = Cmax in dog at 25 mg/kg, po; type: ADME, organism-based, Canis lupus familiaris; set-up: dose 25 mg/kg, route oral; settings: in vivo
[13] = Half life in dog plasma at 25 mg/kg, po; type: ADME, organism-based, Canis lupus familiaris; set-up: dose 25 mg/kg, route oral
[14] = Mean residence time in dog at 1.5 mg/kg, iv; type: ADME, organism-based, Canis lupus familiaris; set-up: dose 1.5 mg/kg, route intravenous; settings: in vivo
[15] = Cmax in cynomolgus monkey at 5 mg/kg, po; type: ADME, organism-based, Macaca fascicularis; set-up: dose 5 mg/kg, route oral; settings: in vivo
[16] = Tmax in cynomolgus monkey at 5 mg/kg, po; type: ADME, organism-based, Macaca fascicularis; set-up: dose 5 mg/kg, route oral; settings: in vivo
Method in brief: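 Monkey PK, mean of two animals. Compound given as a solution in PEG400/Tween80/water (50:0.1:50), 5 mg/kg both orally and iv. Tmax from the oral route; steady-state volume of distribution from the iv route.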

[17] = Half life in cynomolgus monkey plasma at 5 mg/kg, po; type: ADME, organism-based, Macaca fascicularis; set-up: dose 5 mg/kg, route oral
[18] = Mean residence time in cynomolgus monkey at 5 mg/kg, iv; type: ADME, organism-based, Macaca fascicularis; set-up: dose 5 mg/kg, route intravenous; settings: in vivo
[19] = Clearance in cynomolgus monkey at 5 mg/kg, iv; type: ADME, organism-based, Macaca fascicularis; set-up: dose 5 mg/kg, route intravenous; settings: in vivo
[20] = Oral bioavailability in cynomolgus monkey at 5 mg/kg; type: ADME, organism-based, Macaca fascicularis; settings: in vivo
L2987 [21] = experiment: Antitumor activity against human L2987 cells xenografted in athymic mouse at 60 mg/kg, po qd for 14 days; type: functional; settings: L2987, 336 h, read-out: TGI
Method in brief: (§2)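 Xenograft-bearing mice dosed orally once daily in propylene glycol/Tween80/water (40:10:50). TGI taken as percent tumor growth inhibition during treatment; significance from mean tumor weight at end of treatment; body weight loss and morbidity monitored.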

L2987 [22] = experiment: Antitumor activity against human L2987 cells xenografted in athymic mouse at 180 mg/kg, po qd for 14 days; type: functional; settings: L2987, 336 h, read-out: TGI; method in brief: as §2
[23] = Antitumor activity against human GEO cells xenografted in athymic mouse at 60 mg/kg, po qd for 14 days; type: functional; settings: 336 h, read-out: TGI; method in brief: as §2
[24] = Antitumor activity against human GEO cells xenografted in athymic mouse at 120 mg/kg, po qd for 14 days; type: functional; settings: 336 h, read-out: TGI; method in brief: as §2
[25] = Antitumor activity against human GEO cells xenografted in athymic mouse at 180 mg/kg, po qd for 14 days; type: functional; settings: 336 h, read-out: TGI; method in brief: as §2
[26] = Antitumor activity against human KPL4 cells xenografted in athymic mouse at 60 mg/kg, po qd for 21 days; type: functional; settings: KPL4, 504 h, read-out: TGI; method in brief: as §2
[27] = Antitumor activity against human KPL4 cells xenografted in athymic mouse at 180 mg/kg, po qd for 21 days; type: functional; settings: KPL4, 504 h, read-out: TGI; method in brief: as §2
NCI-N87 [28] = experiment: Antitumor activity against human NCI-N87 cells xenografted in athymic mouse at 60 mg/kg, po qd for 21 days; type: functional; settings: NCI-N87, 504 h, read-out: TGI; method in brief: as §2
NCI-N87 [29] = experiment: Antitumor activity against human NCI-N87 cells xenografted in athymic mouse at 120 mg/kg, po qd for 21 days; type: functional; settings: NCI-N87, 504 h, read-out: TGI; method in brief: as §2
NCI-N87 [30] = experiment: Antitumor activity against human NCI-N87 cells xenografted in athymic mouse at 180 mg/kg, po qd for 21 days; type: functional; settings: NCI-N87, 504 h, read-out: TGI; method in brief: as §2
Mus musculus [31] = species on record: Mus musculus; experiment: Toxicity in athymic mouse bearing human tumor cells assessed as mortality; type: organism-based
Method in brief: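 Mice carried human tumor xenografts (L2987, GEO, KPL4, N87) and were dosed orally once daily in propylene glycol/Tween80/water (40:10:50), with a q.d. × 21 schedule given. The L2987 dose levels included 30, 60 and 180 mg/kg. Toxicity was monitored during treatment as significant weight loss or morbidity.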

Cytochrome P450 2C9 = Cytochrome P450 2C9 (Homo sapiens, UniProt P11712); experiment: Inhibition of human CYP2C9; type: ADME
Sequence of Cytochrome P450 2C9 (P11712 whole entry): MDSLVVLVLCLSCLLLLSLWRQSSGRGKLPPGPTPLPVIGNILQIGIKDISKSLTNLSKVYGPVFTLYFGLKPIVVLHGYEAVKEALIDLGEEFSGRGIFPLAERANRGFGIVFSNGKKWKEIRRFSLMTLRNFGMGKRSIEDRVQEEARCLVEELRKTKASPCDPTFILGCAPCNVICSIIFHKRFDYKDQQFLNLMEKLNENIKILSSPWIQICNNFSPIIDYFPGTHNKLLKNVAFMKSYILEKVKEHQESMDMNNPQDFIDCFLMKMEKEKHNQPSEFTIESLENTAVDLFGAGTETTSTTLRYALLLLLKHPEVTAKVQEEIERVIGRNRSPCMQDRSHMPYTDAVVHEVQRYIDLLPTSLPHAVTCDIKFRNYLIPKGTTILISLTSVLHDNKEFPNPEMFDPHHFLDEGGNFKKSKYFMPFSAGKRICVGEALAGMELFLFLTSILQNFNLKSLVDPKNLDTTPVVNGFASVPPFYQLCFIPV

Cytochrome P450 2C19 = Cytochrome P450 2C19 (Homo sapiens, UniProt P33261); experiment: Inhibition of human CYP2C19; type: ADME
Sequence of Cytochrome P450 2C19 (P33261 whole entry): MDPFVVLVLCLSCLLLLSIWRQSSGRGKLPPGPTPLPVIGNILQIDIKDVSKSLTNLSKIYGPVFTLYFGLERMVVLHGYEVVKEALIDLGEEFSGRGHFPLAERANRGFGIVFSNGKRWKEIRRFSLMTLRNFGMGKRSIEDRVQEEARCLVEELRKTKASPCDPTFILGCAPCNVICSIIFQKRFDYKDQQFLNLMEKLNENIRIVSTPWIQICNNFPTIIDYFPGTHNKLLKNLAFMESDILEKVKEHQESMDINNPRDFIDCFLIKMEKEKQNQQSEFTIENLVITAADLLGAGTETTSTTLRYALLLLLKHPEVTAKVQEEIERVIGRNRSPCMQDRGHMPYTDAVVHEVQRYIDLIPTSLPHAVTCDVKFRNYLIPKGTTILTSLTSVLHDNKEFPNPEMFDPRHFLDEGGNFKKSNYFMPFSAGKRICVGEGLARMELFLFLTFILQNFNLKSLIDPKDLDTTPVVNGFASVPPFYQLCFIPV

Cytochrome P450 2D6 = Cytochrome P450 2D6 (Homo sapiens, UniProt P10635); experiment: Inhibition of human CYP2D6; type: ADME
Sequence of Cytochrome P450 2D6 (P10635 whole entry): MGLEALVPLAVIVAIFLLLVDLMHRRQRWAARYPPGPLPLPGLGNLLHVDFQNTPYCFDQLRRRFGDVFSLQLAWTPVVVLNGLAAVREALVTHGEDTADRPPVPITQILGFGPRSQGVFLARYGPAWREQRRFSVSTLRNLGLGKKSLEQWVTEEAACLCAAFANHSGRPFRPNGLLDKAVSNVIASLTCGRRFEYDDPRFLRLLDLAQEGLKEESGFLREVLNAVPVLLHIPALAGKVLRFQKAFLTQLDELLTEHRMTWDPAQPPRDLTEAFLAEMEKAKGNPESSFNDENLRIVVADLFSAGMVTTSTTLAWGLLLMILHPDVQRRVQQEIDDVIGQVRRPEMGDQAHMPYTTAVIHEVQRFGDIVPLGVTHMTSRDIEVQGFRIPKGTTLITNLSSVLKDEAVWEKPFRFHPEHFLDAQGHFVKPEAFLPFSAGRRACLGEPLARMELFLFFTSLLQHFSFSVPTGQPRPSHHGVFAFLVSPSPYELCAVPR

[32] = Protein binding in mouse plasma at 10 uM by equilibrium dialysis; type: ADME, cell-free; settings: read-out: PPB (converted)
[33] = Protein binding in rat plasma at 10 uM by equilibrium dialysis; type: ADME, cell-free; settings: read-out: PPB (converted)
[34] = Protein binding in dog plasma at 10 uM by equilibrium dialysis; type: ADME, cell-free, Canis lupus familiaris; settings: read-out: PPB (converted)
[35] = Protein binding in cynomolgus monkey plasma at 10 uM by equilibrium dialysis; type: ADME, cell-free, Macaca fascicularis; settings: read-out: PPB (converted)
[36] = target: Voltage-gated inwardly rectifying potassium channel KCNH2 (Homo sapiens, UniProt Q12809); experiment: Inhibition of human ERG expressed in HEK cells; type: cell-based, HEK293
Sequence of Voltage-gated inwardly rectifying potassium channel KCNH2 (Q12809 whole entry): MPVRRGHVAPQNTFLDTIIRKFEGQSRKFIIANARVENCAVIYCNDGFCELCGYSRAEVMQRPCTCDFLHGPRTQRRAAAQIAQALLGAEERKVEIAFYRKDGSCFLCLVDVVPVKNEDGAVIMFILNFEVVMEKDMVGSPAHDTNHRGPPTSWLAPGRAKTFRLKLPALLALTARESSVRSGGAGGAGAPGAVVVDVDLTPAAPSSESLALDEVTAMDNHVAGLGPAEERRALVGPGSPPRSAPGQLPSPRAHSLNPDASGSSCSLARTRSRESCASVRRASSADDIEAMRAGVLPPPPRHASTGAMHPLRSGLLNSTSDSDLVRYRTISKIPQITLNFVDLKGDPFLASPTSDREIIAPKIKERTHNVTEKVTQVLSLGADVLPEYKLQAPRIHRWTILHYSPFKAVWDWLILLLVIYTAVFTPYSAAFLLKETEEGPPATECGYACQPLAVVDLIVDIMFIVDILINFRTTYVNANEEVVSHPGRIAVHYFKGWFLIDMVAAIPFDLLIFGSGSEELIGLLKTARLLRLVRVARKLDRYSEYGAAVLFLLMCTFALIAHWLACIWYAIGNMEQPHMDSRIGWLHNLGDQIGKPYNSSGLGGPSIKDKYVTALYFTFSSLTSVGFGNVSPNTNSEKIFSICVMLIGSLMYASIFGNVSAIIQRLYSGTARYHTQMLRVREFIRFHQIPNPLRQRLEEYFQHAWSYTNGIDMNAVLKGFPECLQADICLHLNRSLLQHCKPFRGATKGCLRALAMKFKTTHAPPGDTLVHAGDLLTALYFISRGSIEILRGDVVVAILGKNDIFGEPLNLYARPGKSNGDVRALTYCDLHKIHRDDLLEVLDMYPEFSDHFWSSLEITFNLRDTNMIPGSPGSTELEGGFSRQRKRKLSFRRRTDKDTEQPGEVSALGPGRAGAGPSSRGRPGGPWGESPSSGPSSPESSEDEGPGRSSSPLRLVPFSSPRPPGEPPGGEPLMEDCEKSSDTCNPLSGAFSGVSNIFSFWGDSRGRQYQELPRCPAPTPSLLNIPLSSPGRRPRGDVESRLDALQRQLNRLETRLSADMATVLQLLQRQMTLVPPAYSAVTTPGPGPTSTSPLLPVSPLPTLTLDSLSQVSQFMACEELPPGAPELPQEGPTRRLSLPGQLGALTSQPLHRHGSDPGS

[37] = Effect on action potential parameters in rabbit purkinje fiber up to 30 uM; type: ADME, tissue-based, Oryctolagus cuniculus
[38] = target: T1, Epidermal growth factor receptor and ErbB2 (HER1 and HER2) (Homo sapiens) (UniProt P04626+P00533); experiment: Inhibition of HER1/HER2 phosphorylation in human N87 cells by Western blot; type: cell-based; settings: NCI-N87
[39] = target: T1, Epidermal growth factor receptor and ErbB2 (HER1 and HER2) (Homo sapiens); experiment: Inhibition of HER1/HER2-mediated AKT phosphorylation in human GEO cells by Western blot; type: cell-based
[40] = target: T1, Epidermal growth factor receptor and ErbB2 (HER1 and HER2) (Homo sapiens); experiment: Inhibition of HER1/HER2-mediated MAPK phosphorylation in human GEO cells by Western blot; type: cell-based
[41] = target: T1, Epidermal growth factor receptor and ErbB2 (HER1 and HER2) (Homo sapiens); experiment: Inhibition of epidermal growth factor-induced HER1/HER2 heterodimer formation in human AU565 cells at 1 uM by immunoprecipitation; type: cell-based
L2987 [42] = experiment: Antitumor activity against human L2987 cells xenografted in athymic mouse at 30 mg/kg, po qd for 14 days; type: functional; settings: L2987, 336 h, read-out: TGI; method in brief: as §2

With Cc1c(NC(=O)OC[C@@H]2COCCN2)cn2ncnc(Nc3ccc4c(cnn4Cc4cccc(F)c4)c3)c12 [AC-480] the IC50 (NCI-N87 [1]) was 0.45 µM, the AUC(0-t) at 4 h [2] was 13.3 µM·h and the Cmax [3] was 4100 nM. It also gave a concentration (Mus musculus [4]) of 4100 nM, a Stability [5] of 0.02 nmol/min and a Vd [6] of 4.7 L/kg. For the same molecule, the bioavailability [7] was 83%, the Cmax [8] was 600 nM and the Tmax [9] was 0.7 h. It also gave an AUC(0-t) at 24 h [10] of 2.9 µM·h, a Vd [11] of 5.7 L/kg and a Cmax [12] of 1200 nM. It also gave a half-life [13] of 7.2 h, an MRT [14] of 6.9 h and a Cmax [15] of 500 nM. The Tmax [16] was 1.5 h, the half-life [17] was 5.7 h and the MRT [18] was 6.4 h. For the same molecule, the clearance [19] was 10.5 mL/min/kg, the bioavailability [20] was 31% and the inhibition in vivo at 60 mg/kg (L2987 [21]) was 58%. For the same molecule, the inhibition in vivo at 180 mg/kg (L2987 [22]) was 99%, the inhibition in vivo at 60 mg/kg [23] was 39% and the inhibition in vivo at 120 mg/kg [24] was 95%. It also gave an inhibition in vivo at 180 mg/kg [25] of 88%, an inhibition in vivo at 60 mg/kg [26] of 61% and an inhibition in vivo at 180 mg/kg [27] of 129%. It also gave an inhibition in vivo at 60 mg/kg (NCI-N87 [28]) of 39%, an inhibition in vivo at 120 mg/kg (NCI-N87 [29]) of 81% and an inhibition in vivo at 180 mg/kg (NCI-N87 [30]) of 71%. The Activity (Mus musculus [31]) was “Non-toxic”, the IC50 (Cytochrome P450 2C9) was 12 µM and the IC50 (Cytochrome P450 2C19) was 10 µM. For the same molecule, the IC50 (Cytochrome P450 2D6) was > 40 µM, the fraction unbound at 10 µM [32] was 0.017 and the fraction unbound at 10 µM [33] was 0.029. For the same molecule, the fraction unbound at 10 µM [34] was 0.029, the fraction unbound at 10 µM [35] was 0.031 and the IC50 [36] was 4 µM. For the same molecule, the Activity [37] was “Non-toxic”, the inhibition [38] was “Dose-dependent effect” and the inhibition [39] was “Dose-dependent effect”. For the same molecule, the inhibition [40] was “Dose-dependent effect”, the inhibition [41] was “Active” and the inhibition in vivo at 30 mg/kg (L2987 [42]) was < 50%.
